High-throughput results from PubChem BioAssay.
Many of the other results were omitted from the sample, so hits are more common in it than they were.
Yeast life ext = yeast lifespan extension | S. cerevisiae growth with nicotinamide, OD615; deaD strain in restrictive glucose medium | AID 775 | 130,000 tested, 0.68% active | inhibition of the nicotinamide effect, % at 10 µM;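 active = inhibition above a set limit, placed 3 SD over the median of all compounds, cut at about 26% in these data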;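 also: 0% = nicotinamide-treated wells and 100% = cells grown without nicotinamide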
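Material: Modified budding yeast, DeaD strain | Medium: Restrictive glucose medium | Probe or stimulus: 1.5 mM nicotinamide | Dosing: Single dose 10 µM compound, 0.25% DMSO | Times: 48 h at 30 °C | Technique: OD615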
PostGolgi ctrl = inhibits growth of the yeast control strain; AID 738; efflux-deficient yeast background strain, growth absorbance A615, 16 h; 98,000 tested, 5% active; inhibition, % at 10 µM
PostGolgi yeast = growth inhibition of a yeast mutant, post-Golgi transport screen; post-Golgi transport phenotypic cell assay; inhibition, % at 10 µM; 98,000 tested, 0.9% active; AID 739;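 also: yeast cells grown in 1536-well plates; yeast grown about 18 h at 30C before absorbance read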
BB579 growth dn = reduces growth of yeast BB579 in restrictive medium; S. cerevisiae BB579 growth, OD615, 48 h; inhibition, % at 10 µM; 140,000 tested, 0.51% active; AID 804;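 active = inhibition above a set limit, 3 SD over the mean compound inhibition, cut at about 44% in these data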
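test system = yeast BB579 (DeaD) | buffer or medium = restrictive CSMM-D medium | doses = single compound dose of 10 µM, 0.25% DMSO final | times = 4 h preincubation and 48 h exposure at 30 °C | technique = culture absorbance at 615 nm | benchmarks = amphotericin B 10 µg/mL, positive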
* = called active by the depositor; . = not tested or not shown. Rule as the data show it, unless noted: active = inhibition above about 30%; inactive = the rest.

SMILES | Yeast life ext | PostGolgi ctrl | PostGolgi yeast | BB579 growth dn
COc1ccc(CCC(=O)N2CCN(S(=O)(=O)c3ccc4ccccc4c3)CC2)cc1 | -5 | 37* | 0 | -32
CC(c1nnc(SCC(=O)N2CCc3ccccc32)n1-c1ccc(Cl)cc1)N(C)C (centres undefined) | 6 | 16 | -4 | -31
C/C(=N\S(=O)(=O)c1ccc(C)cc1)N1CCN(S(=O)(=O)c2ccccc2)C1 | -9 | 31* | 2 | -7
CN1CC2=Cc3ccccc3OC23Oc2ccccc2C=C3C1 | 5 | 10 | 1 | -68
C/C(CC(=O)NCC(C)C)=N\NC(=O)COc1cc(C)c(Br)cc1Br | -8 | . | . | 10
O=C(NCc1ccco1)C(c1cccs1)N(C(=O)Cc1cccs1)c1ccccc1 (centres undefined) | 2 | 7 | 38* | -9
Cc1ccc(C2=Nc3ccccc3N(C(=O)c3ccccc3)C(C)C2)cc1 (centres undefined) | 16 | . | . | -60
C=CCN(c1ccccc1)S(=O)(=O)c1ccc(Cl)c(C(=O)OCC(=O)c2[nH]c(C)c(C(C)=O)c2C)c1 | 7 | . | . | -34
COc1ccc(NC(=O)CCn2cccc2)cc1 | -15 | 10 | -8 | 2
O=C(NCCc1ccccn1)c1cc(-c2cccc3ccccc23)nc2ccccc12 | 28* | . | . | -38
CCCCn1nc(C(=O)Oc2ccc3c(C)cc(=O)oc3c2)c2ccccc2c1=O | 12 | . | . | -12
O=C(N/N=C/c1ccc[nH]1)c1cccc([N+](=O)[O-])c1 | -3 | . | . | -40
COc1cc2c(cc1OC)CN(CC(=O)Nc1ccc(C)cc1)CC2 | -12 | 17 | 8 | -12
CCOC(=O)N1CCN(CC(=O)Nc2ccc(Oc3ccccc3)cc2)CC1 | -6 | 32* | 4 | -20
O=C(COC(=O)c1cccc(S(=O)(=O)N2CCc3ccccc32)c1)Nc1ccc(Cl)cn1 | -1 | . | . | -32
O=C(O)c1cccc(NC(=S)NC(=O)C(c2ccccc2)c2ccccc2)c1 | 4 | 11 | 24 | -29
CCCOc1cccc(-c2nn(-c3ccccc3)cc2/C=C(\C#N)C(=O)NCCCn2ccnc2)c1 | -4 | . | . | -24
CC(=C1C(=O)c2ccccc2C1=O)N1CCN(Cc2ccccc2)CC1 | 37 | -5 | 7 | -37
O=C(OCCN1C(=O)c2ccccc2C1=O)c1cccc(OC(F)F)c1 | -9 | 36* | 2 | -25
CCn1c(SCC(N)=O)nc2c(c1=O)C1(CCCC1)Cc1ccccc1-2 | -8 | 50* | -10 | -32
COc1cc(Cl)c(C)cc1NC(=O)CSc1nnc(-c2ccccn2)n1Cc1ccco1 | -13 | 40* | 4 | -25
O=C(O)CCC(=O)NNc1ccccc1[N+](=O)[O-] | 3 | . | . | -17
COc1ccccc1C(=O)Oc1ccc2c(c1)O/C(=C\c1ccncc1)C2=O | 47* | . | . | -17
Nc1cc(-c2ccccc2)nn1Cc1ccc(Cl)cc1 | -8 | 4 | 0 | -32
CCOc1ccc2nc(NC(=O)CS(=O)(=O)c3ccc(C)cc3)sc2c1 | -12 | 23 | 1 | -27
SMILES | Yeast life ext | PostGolgi ctrl | PostGolgi yeast | BB579 growth dn
O=C(Cc1ccc(Br)cc1)OCC(=O)N1CCc2ccccc2C1 | -2 | . | . | -32
S=c1[nH]nc(COc2ccc(Cl)cc2)n1C1CCCCC1 | . | . | . | 14
O=c1cc(O)c2c(=O)n(-c3ccccc3)c3c(c2o1)CCCCC3 | 78* | . | . | -56
COc1ccc(C2C3=C(CCCC3=O)Nc3nc(-c4cc(OC)c(OC)c(OC)c4)nn32)cc1OC (centres undefined) | -9 | 1 | 33* | 3
COc1ccc2c(c1)c(=O)oc1cc(OCC(=O)NC3CCCCC3)ccc12 | -7 | 93* | 81* | -19
O=S(=O)(NC1=NCCC1)c1cccc(NC(=S)NCCc2ccccc2)c1 | -4 | . | . | -44
CCCCCCCCn1c(N2CCN(c3cccc(Cl)c3)CC2)nc2c1c(=O)[nH]c(=O)n2C | -15 | 5 | -3 | -59
O=C(c1ccc(Br)s1)N1CCN(Cc2ccc3c(c2)OCO3)CC1 | 15 | 13 | -19 | -37
CCn1c(O)c(C=NCc2cccs2)c(=O)n(CC)c1=S | -10 | 57* | 18 | -56
CSc1nnc(Cn2c(=O)sc3ccccc32)n1-c1ccccc1 | -2 | -1 | -8 | 20
O=c1[nH]c2ccc(NC(=S)Nc3ccccc3Cl)cc2[nH]1 | -10 | -8 | 26 | -34
Cc1cccc(NC(=O)C(=O)NCCCc2ccccc2)c1 | 0 | . | . | -23
N#Cc1cccc(N=Cc2c(O)ccc3ccccc23)c1 | 40* | . | . | -9
O=C(/C=N\O)NCCCNCc1ccccc1 | 50* | 2 | 5 | -38
Cc1[nH]nc2c1C1(CCC(c3ccccc3)CC1)C(C#N)=C(N)O2 (centres undefined) | -25 | 31* | -7 | 9
COc1ccc(Nc2nc(N)nc(CSc3nnc(N)s3)n2)cc1 | -4 | -4 | 32* | 6
